Measurements reported in ChEMBL document CHEMBL3098054, “The synthesis of novel taxoids for oral administration” (Bioorg Med Chem, 2014).

Columns and labels:
[1] = Efflux ratio of apparent permeability from basolateral to apical side over apical to basolateral side in human Caco2 cells at 10 uM after 90 mins by LC-MS/MS analysis; type: ADME, cell-based, Caco-2; conditions: Caco-2
Summary of the method: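 Caco-2 cells cultured 21 days on 24-well inserts, TEER >250 Ω·cm². Monolayers pre-incubated in HBSS pH 7.4 at 37 °C. Compound added to the donor side at 10 µM, 37 °C, 5% CO₂, 90 min, in the A-to-B and B-to-A directions. Donor and receiver levels measured by LC-MS/MS. Papp calculated from receiver amount, membrane area 0.7 cm², time and initial donor concentration. Efflux ratio = B–A/A–B.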

[2] = Apparent permeability from basolateral to apical side in human Caco2 cells at 10 uM after 90 mins by LC-MS/MS analysis; type: ADME, cell-based, Caco-2; conditions: Caco-2
[3] = Apparent permeability from apical to basolateral side in human Caco2 cells at 10 uM after 90 mins by LC-MS/MS analysis; type: ADME, cell-based, Caco-2; conditions: Caco-2
MCF7 [4] = assay: Cytotoxicity against human MCF7 cells after 72 hrs by MTT assay; type: functional, cell-based; conditions: MCF7, 72 h
Summary of the method: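 MCF-7 cells exposed to compound for 72 h and read by MTT. At least six replicate wells per assay, run on three separate occasions. IC₅₀ given as mean with standard deviation.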

HL-60 = assay: Cytotoxicity against human HL60 cells at 1 uM after 72 hrs by MTT assay; type: functional; conditions: HL-60, 72 h, read-out: GI
Summary of the method: (§1)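 Cells plated at 2000–5000/well, attached overnight at 37 °C. DMSO stocks (100 mM) serially diluted in medium to a final 1 µM, tested in duplicate wells. Exposure 72 h at 37 °C, 5% CO₂. MTT (5 mg/mL, 10 µL) added for 4 h. Lysis in 10% SDS / 5% isopropanol / 0.012 N HCl, then OD read at 580–680 nm.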

DU-145 = assay: Cytotoxicity against human DU145 cells at 1 uM after 72 hrs by MTT assay; type: functional; conditions: DU-145, 72 h, read-out: GI; summary of the method: as §1
HT-29 = assay: Cytotoxicity against human HT-29 cells at 1 uM after 72 hrs by MTT assay; type: functional; conditions: HT-29, 72 h, read-out: GI; summary of the method: as §1
A-375 = assay: Cytotoxicity against human A375 cells at 1 uM after 72 hrs by MTT assay; type: functional; conditions: A-375, 72 h, read-out: GI
Summary of the method: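 Cells plated at 2000–5000/well, attached overnight at 37 °C. DMSO stocks (100 mM) serially diluted in medium to a final 1 µM, tested in duplicate wells. MTT (5 mg/mL, 10 µL) added for 4 h. Lysis in 10% SDS / 5% isopropanol / 0.012 N HCl, then OD read at 580–680 nm.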

MCF7 [5] = assay: Cytotoxicity against human MCF7 cells at 1 uM after 72 hrs by MTT assay; type: functional; conditions: MCF7, 72 h, read-out: GI; summary of the method: as §1
NCI-H460 = assay: Cytotoxicity against human NCI-H460 cells at 1 uM after 72 hrs by MTT assay; type: functional; conditions: NCI-H460, 72 h, read-out: GI; summary of the method: as §1
HeLa = assay: Cytotoxicity against human HeLa cells at 1 uM after 72 hrs by MTT assay; type: functional; conditions: read-out: GI; summary of the method: as §1
A2780 = assay: Cytotoxicity against human A2780 cells at 1 uM after 72 hrs by MTT assay; type: functional; conditions: A2780, 72 h, read-out: GI; summary of the method: as §1

Compound | efflux ratio at 1.5 h, 10 µM [1] | Papp B→A at 1.5 h, 10 µM [2] [×10⁻⁶ cm/s] | Papp A→B at 1.5 h, 10 µM [3] [×10⁻⁶ cm/s] | IC50 (MCF7 [4]) [nM] | inhibition of growth at 1 µM (HL-60) [%] | inhibition of growth at 1 µM (DU-145) [%] | inhibition of growth at 1 µM (HT-29) [%] | inhibition of growth at 1 µM (A-375) [%] | inhibition of growth at 1 µM (MCF7 [5]) [%] | inhibition of growth at 1 µM (NCI-H460) [%] | inhibition of growth at 1 µM (HeLa) [%] | inhibition of growth at 1 µM (A2780) [%]
CO[C@H]1C(=O)[C@]2(C)[C@@H](OC)C[C@H]3OC[C@@]3(OC(C)=O)[C@H]2[C@H](OC(=O)c2ccccc2)[C@]23OC(=O)O[C@H]2[C@H](OC(=O)[C@H](O)[C@@H](NC(=O)OC(C)(C)C)c2ccccc2)C(C)=C1C3(C)C | 6.42 | 18.2 | 2.83 | 2.1 | 95.9 | 84.7 | 89 | 89.8 | 93.5 | 82.2 | 98.2 | 94.7
COC(=O)O[C@H]1C[C@H]2OC[C@@]2(OC(C)=O)[C@H]2[C@H](OC(=O)c3ccccc3)[C@]3(O)C[C@H](OC(=O)[C@H](O)[C@H](CC(C)C)NC(=O)OC(C)(C)C)C(C)=C([C@@H](OC)C(=O)[C@]12C)C3(C)C | – | 36.4 | 7.16 | 2.81 | – | – | – | – | – | – | 100 | –
COC(=O)O[C@H]1C(=O)[C@]2(C)[C@@H](OC)C[C@H]3OC[C@@]3(OC(C)=O)[C@H]2[C@H](OC(=O)c2ccccc2)[C@]2(O)C[C@H](OC(=O)[C@H](O)[C@@H](NC(=O)OC(C)(C)C)c3ccccc3)C(C)=C1C2(C)C | 4.22 | 29.2 | 6.91 | 1.4 | 97.4 | 83.3 | 87.3 | 103 | 95.3 | 80.4 | 99.5 | 94.1
COC(=O)O[C@H]1C[C@H]2OC[C@@]2(OC(C)=O)[C@H]2[C@H](OC(=O)c3ccccc3)[C@]34OC(=O)O[C@H]3[C@H](OC(=O)[C@H](O)[C@H](CC(C)C)NC(=O)OC(C)(C)C)C(C)=C([C@@H](OC)C(=O)[C@]12C)C4(C)C | 7.81 | 7.16 | 0.92 | 2.94 | – | – | – | – | – | – | – | –
CO[C@H]1C(=O)[C@]2(C)CC[C@H]3OC[C@@]3(OC(C)=O)[C@H]2[C@H](OC(=O)c2ccccc2)[C@]23OC(=O)O[C@H]2[C@H](OC(=O)[C@H](O)[C@@H](NC(=O)OC(C)(C)C)c2ccccc2)C(C)=C1C3(C)C | 9.56 | 25.3 | 2.64 | 4.49 | 97.7 | 89.1 | 87.3 | 94.4 | 86.3 | 84.7 | 99.9 | 96
CO[C@H]1C[C@H]2OC[C@@]2(OC(C)=O)[C@H]2[C@H](OC(=O)c3ccccc3)[C@]3(O)C[C@H](OC(=O)[C@H](O)[C@H](CC(C)C)NC(=O)OC(C)(C)C)C(C)=C([C@@H](OC(=O)N(C)C)C(=O)[C@]12C)C3(C)C | – | 32.6 | 8.17 | 1.7 | – | – | – | 89 | – | – | 101 | –
CC(=O)O[C@H]1C(=O)[C@@]2(C)[C@H]([C@H](OC(=O)c3ccccc3)[C@]34OC(=O)O[C@H]3[C@H](OC(=O)[C@H](O)[C@H](CC(C)C)NC(=O)OC(C)(C)C)C(C)=C1C4(C)C)[C@]1(OC(C)=O)CO[C@@H]1C[C@@H]2O [ORTATAXEL] | 6.84 | 19.2 | 2.8 | – | 96.5 | 90.6 | 87.7 | 96.7 | 88.7 | 85.5 | 99.5 | 96.4
